# Published values collected from several papers.
# Each line is one published result; the experiments were not run side by side.
Structure (SMILES),organism,assay,test system,conditions,quantity,value
O=C1C=C(OCc2cn(-c3ccc(Cl)cc3)nn2)C(=O)c2ccccc21,Klebsiella pneumoniae,"microbial growth, broth dilution",ATCC700603,,IC50,348 µg/mL
O=C1NC(=S)N/C1=C\c1ccc(-c2ccc(N(c3ccccc3)c3ccccc3)cc2)c2ccccc12,Streptococcus pneumoniae,"microbial killing, broth dilution",ATCC49619,,MBC,> 1000 µg/mL
Clc1ccc(-n2cc(COc3cccc4cccnc34)nn2)cc1,Klebsiella pneumoniae,"microbial growth, broth dilution",ATCC700603,,IC50,554 µg/mL
O=C(O)CC(O)C(=O)O (racemic),Cryptosporidium parvum,"parasite growth, imaging",HCT-8,"1 mM, 24 h, intracellular",activity vs control,98.3%
O=C(O)CN1C(=O)/C(=C/c2ccc(-c3ccc(N(c4ccccc4)c4ccccc4)cc3)c3ccccc23)NC1=S,Streptococcus pneumoniae,"microbial growth, broth dilution",ATCC49619,,MIC,> 1000 µg/mL
NC(=O)Cc1c[nH]c2ccccc12,Cryptosporidium parvum,"parasite growth, imaging",HCT-8,"1 mM, 24 h, intracellular",activity vs control,82.5%
N#CC(=Cc1ccc([N+](=O)[O-])cc1)C1=NC(=O)C(=Cc2cn(-c3ccccc3)nc2-c2ccccc2)S1,Klebsiella pneumoniae,"microbial growth, well diffusion",,100000 µg/mL,inhibition zone,22 mm
O=C1C=C(OCc2cn(-c3ccc([N+](=O)[O-])cc3)nn2)C(=O)c2ccccc21,Klebsiella pneumoniae,"microbial growth, broth dilution",ATCC700603,,IC50,370 µg/mL
Oc1cccc2[nH]ccc12,Cryptosporidium parvum,"parasite growth, imaging",HCT-8,"1 mM, 24 h, intracellular",activity vs control,43.8%
O=S(=O)(Oc1cccc2cccnc12)c1ccccc1,Klebsiella pneumoniae,"microbial growth, broth dilution",ATCC700603,,IC50,340 µg/mL
CCOC(=O)c1c(N)csc1-c1cn(-c2ccccc2)nc1-c1ccc(C)cc1,Klebsiella pneumoniae,"microbial growth, well diffusion",,100000 µg/mL,inhibition zone,27 mm
CSCC[C@H](N)C(=O)O,Cryptosporidium parvum,"parasite growth, imaging",HCT-8,"1 mM, 24 h, intracellular",activity vs control,107%
O=C1C=C(O)C(=O)c2ccccc21,Klebsiella pneumoniae,"microbial growth, broth dilution",ATCC700603,,IC50,123 µg/mL
CCCCC[C@H](O)/C=C/[C@H]1[C@H](O)CC(=O)[C@@H]1C/C=C\CCCC(=O)O,Cryptosporidium parvum,"parasite growth, imaging",HCT-8,"50 µM, 24 h, intracellular",activity vs control,88.5%
O=C(O)CN1C(=O)/C(=C/c2ccc(-c3ccc(N(c4ccccc4)c4ccccc4)cc3)cc2)NC1=S,Streptococcus pneumoniae,"microbial growth, broth dilution",ATCC49619,,MIC,62.5 µg/mL
N#CC(=Cc1ccc(Cl)cc1)C1=NC(=O)C(=Cc2cn(-c3ccccc3)nc2-c2ccccc2)S1,Klebsiella pneumoniae,"microbial growth, well diffusion",,100000 µg/mL,inhibition zone,21 mm
Cc1ccc(C(C)C)cc1OS(=O)(=O)c1ccc([N+](=O)[O-])cc1,Klebsiella pneumoniae,"microbial growth, broth dilution",ATCC700603,,IC50,463 µg/mL
O=c1[nH]c(=O)c2nc[nH]c2[nH]1,Cryptosporidium parvum,"parasite growth, imaging",HCT-8,"1 mM, 24 h, intracellular",activity vs control,100%
CC(C)(NC(=O)c1cc2c(F)cc(F)cc2[nH]1)c1cn(Cc2ccc(Cl)c(Cl)c2)nn1,Cryptosporidium parvum,"parasite growth, imaging",HCT-8,"11 µM, 72 h, intracellular",inhibition,~30%
O=c1cc[nH]c(=O)[nH]1,Cryptosporidium parvum,"parasite growth, imaging",HCT-8,"1 mM, 24 h, intracellular",activity vs control,101%
NS(=O)(=O)c1ccc(-n2cc(COc3cccc4cccnc34)nn2)cc1,Klebsiella pneumoniae,"microbial growth, broth dilution",ATCC700603,,IC50,866 µg/mL
Cc1c(NN=C2SC(CC#N)=NC2=O)c(=O)n(-c2ccccc2)n1C,Klebsiella pneumoniae,"microbial growth, well diffusion",,100000 µg/mL,inhibition zone,15 mm
O=C(O)CN1C(=O)/C(=C/c2ccc(-c3ccc(N(c4ccccc4)c4ccccc4)cc3)c3ccccc23)SC1=S,Streptococcus pneumoniae,"microbial killing, broth dilution",ATCC49619,,MBC,> 1000 µg/mL
NCCCCN,Cryptosporidium parvum,"parasite growth, imaging",HCT-8,"1 mM, 24 h, intracellular",activity vs control,110%
O=C(O)c1ccc(-n2cc(COc3cccc4cccnc34)nn2)cc1,Klebsiella pneumoniae,"microbial growth, broth dilution",ATCC700603,,IC50,215 µg/mL
O=C(Nc1ccccc1-c1ccc(F)c(F)c1)c1nccnc1C(F)(F)F,Alternaria kikuchiana,microbial growth,,,EC50,0.058 µg/mL
